biological target: T1, Substance-K receptor (Homo sapiens, UniProt P21452); assay: Displacement of [125 I]-NKA binding to tachykinin receptor 2 in CHO membranes; assay type: cell membranes; details: not given
T1 sequence (P21452 whole entry): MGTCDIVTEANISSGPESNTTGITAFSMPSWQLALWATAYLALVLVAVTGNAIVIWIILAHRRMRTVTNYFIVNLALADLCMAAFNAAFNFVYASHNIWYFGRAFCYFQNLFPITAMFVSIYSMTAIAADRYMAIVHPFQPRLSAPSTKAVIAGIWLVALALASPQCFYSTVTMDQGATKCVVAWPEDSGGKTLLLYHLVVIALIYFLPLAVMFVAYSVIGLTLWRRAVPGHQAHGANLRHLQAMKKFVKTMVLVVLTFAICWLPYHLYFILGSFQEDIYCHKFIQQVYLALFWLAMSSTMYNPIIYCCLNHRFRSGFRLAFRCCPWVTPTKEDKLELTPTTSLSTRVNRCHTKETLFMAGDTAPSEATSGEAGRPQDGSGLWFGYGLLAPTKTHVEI
Summary of the method: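 hNK-2-CHO crude membranes (~10 µg protein) were incubated with 0.15 nM [125I]-NKA for 90 min at 25 °C in Tris pH 7.4 buffer containing MnCl2, phosphoramidon and ovalbumin. Filtered through GF/C soaked in 0.1% PEI. Nonspecific binding defined with 0.5 µM cold NKA. Ki from IC50 by Cheng-Prusoff; duplicate curves, n = 3-5.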

Ki [µM]	SMILES
0.0007	CC(C)N1CCN(Cc2c(-c3ccccc3)nc3ccccc3c2C(=O)N[C@@H](C)C2CCCCC2)CC1
0.276	CC[C@H](NC(=O)c1c(CN2CCCCC2)c(-c2ccccc2)nc2ccccc12)c1ccccc1
0.0185	CCC(CC)NC(=O)c1c(CN2CCN(C(C)C)CC2)c(-c2ccccc2)nc2ccccc12
0.0516	CC(C)[C@H](NC(=O)c1c(CN(C)C)c(-c2ccccc2)nc2ccccc12)c1ccccc1
0.0046	CC[C@H](NC(=O)c1c(CN2CCC(N3CCCCC3)CC2)c(-c2ccccc2)nc2ccccc12)c1ccccc1
0.033	C[C@H](NC(=O)c1c(CN2CCC(N)CC2)c(-c2ccccc2)nc2ccccc12)C1CCCCC1
0.0024	C[C@H](NC(=O)c1c(CN2CCNCC2)c(-c2ccccc2)nc2ccccc12)C1CCCCC1
0.0012	CC(C)C(=O)N1CCN(Cc2c(-c3ccccc3)nc3ccccc3c2C(=O)N[C@@H](C)C2CCCCC2)CC1
0.0042	CC(C)N1CCN(Cc2c(-c3ccccc3)nc3ccccc3c2C(=O)NC2CCCCC2)CC1
0.0061	C[C@H](NC(=O)c1c(CN2CCOCC2)c(-c2ccccc2)nc2ccccc12)C1CCCCC1
0.0015	CC(C)[C@H](NC(=O)c1c(CN2CCN(C(C)C)CC2)c(-c2ccccc2)nc2ccccc12)c1ccccc1
0.0092	CC(C)C(C)NC(=O)c1c(CN2CCN(C(C)C)CC2)c(-c2ccccc2)nc2ccccc12 (centres undefined)
0.0016	CC[C@H](NC(=O)c1c(CN2CCN(C3CCCCC3)CC2)c(-c2ccccc2)nc2ccccc12)c1ccccc1
0.172	CC[C@H](NC(=O)c1c(CN(C)C)c(-c2ccccc2)nc2ccccc12)c1ccccc1
0.0008	C[C@H](NC(=O)c1c(CN2CCC(N3CCOCC3)CC2)c(-c2ccccc2)nc2ccccc12)C1CCCCC1
0.811	CC(C)NC(=O)c1c(CN2CCN(C(C)C)CC2)c(-c2ccccc2)nc2ccccc12
0.0222	CC[C@H](NC(=O)c1c(CN2CCNCC2)c(-c2ccccc2)nc2ccccc12)c1ccccc1
0.0006	C[C@H](NC(=O)c1c(CN2CCC(N3CCCCC3)CC2)c(-c2ccccc2)nc2ccccc12)C1CCCCC1
0.001	C[C@H](NC(=O)c1c(CN2CCC(N3CCCCC3)CC2)c(-c2ccccc2)nc2ccccc12)C(C)(C)C

biological target: T2, Neuromedin-K receptor (Homo sapiens, UniProt P29371); assay: (§1) Cellular functional antagonistic activity against NKB-induced [Ca2+] mobilization in HEK cells stably expressing the hNK-3 receptor; assay type: cell-based, HEK293; details: read-out: pA2 (converted)
T2 sequence (P29371 whole entry): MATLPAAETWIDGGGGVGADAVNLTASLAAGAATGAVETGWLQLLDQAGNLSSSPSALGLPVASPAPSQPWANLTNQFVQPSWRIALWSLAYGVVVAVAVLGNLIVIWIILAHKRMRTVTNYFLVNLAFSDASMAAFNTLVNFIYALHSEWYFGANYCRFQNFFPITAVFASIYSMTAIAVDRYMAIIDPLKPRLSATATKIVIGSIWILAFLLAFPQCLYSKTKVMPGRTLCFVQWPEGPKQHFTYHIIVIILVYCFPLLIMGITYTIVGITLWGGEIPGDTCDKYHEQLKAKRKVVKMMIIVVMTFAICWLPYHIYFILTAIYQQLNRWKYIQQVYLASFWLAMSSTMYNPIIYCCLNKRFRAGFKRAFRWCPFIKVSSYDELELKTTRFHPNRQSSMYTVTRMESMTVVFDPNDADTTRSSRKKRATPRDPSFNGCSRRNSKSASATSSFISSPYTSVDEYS

Kb [µM]	SMILES
0.002	C[C@H](NC(=O)c1c(CN2CCC(N3CCCCC3)CC2)c(-c2ccccc2)nc2ccccc12)C1CCCCC1

system: not listed separately; assay: Selectivity ratio (hNK-2/hNK-3) of the compound; details: not given

Ratio	SMILES
0.4	CC(C)N1CCN(Cc2c(-c3ccccc3)nc3ccccc3c2C(=O)N[C@@H](C)C2CCCCC2)CC1
39	CC[C@H](NC(=O)c1c(CN2CCCCC2)c(-c2ccccc2)nc2ccccc12)c1ccccc1
0.015	CCC(CC)NC(=O)c1c(CN2CCN(C(C)C)CC2)c(-c2ccccc2)nc2ccccc12
16	CC(C)[C@H](NC(=O)c1c(CN(C)C)c(-c2ccccc2)nc2ccccc12)c1ccccc1
3.1	CC[C@H](NC(=O)c1c(CN2CCC(N3CCCCC3)CC2)c(-c2ccccc2)nc2ccccc12)c1ccccc1
1.1	C[C@H](NC(=O)c1c(CN2CCC(N)CC2)c(-c2ccccc2)nc2ccccc12)C1CCCCC1
0.7	C[C@H](NC(=O)c1c(CN2CCNCC2)c(-c2ccccc2)nc2ccccc12)C1CCCCC1
0.9	CC(C)C(=O)N1CCN(Cc2c(-c3ccccc3)nc3ccccc3c2C(=O)N[C@@H](C)C2CCCCC2)CC1
0.003	CC(C)N1CCN(Cc2c(-c3ccccc3)nc3ccccc3c2C(=O)NC2CCCCC2)CC1
1.3	C[C@H](NC(=O)c1c(CN2CCOCC2)c(-c2ccccc2)nc2ccccc12)C1CCCCC1
1.2	CC(C)[C@H](NC(=O)c1c(CN2CCN(C(C)C)CC2)c(-c2ccccc2)nc2ccccc12)c1ccccc1
0.02	CC(C)C(C)NC(=O)c1c(CN2CCN(C(C)C)CC2)c(-c2ccccc2)nc2ccccc12 (centres undefined)
1.3	CC[C@H](NC(=O)c1c(CN2CCN(C3CCCCC3)CC2)c(-c2ccccc2)nc2ccccc12)c1ccccc1
78	CC[C@H](NC(=O)c1c(CN(C)C)c(-c2ccccc2)nc2ccccc12)c1ccccc1
1	C[C@H](NC(=O)c1c(CN2CCC(N3CCOCC3)CC2)c(-c2ccccc2)nc2ccccc12)C1CCCCC1
< 0.1	CC(C)NC(=O)c1c(CN2CCN(C(C)C)CC2)c(-c2ccccc2)nc2ccccc12
3.1	CC[C@H](NC(=O)c1c(CN2CCN(C(C)C)CC2)c(-c2ccccc2)nc2ccccc12)c1ccccc1
4.7	CC[C@H](NC(=O)c1c(CN2CCNCC2)c(-c2ccccc2)nc2ccccc12)c1ccccc1
0.3	C[C@H](NC(=O)c1c(CN2CCC(N3CCCCC3)CC2)c(-c2ccccc2)nc2ccccc12)C1CCCCC1
0.005	C[C@H](NC(=O)c1c(CN2CCC(N3CCCCC3)CC2)c(-c2ccccc2)nc2ccccc12)C(C)(C)C

biological target: T2, Neuromedin-K receptor; assay: Displacement of [125 I]-[MePhe]-NKB binding to hNK-3-CHO (Chinese hamster ovary) membranes; details: not given
Summary of the method: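 hNK-3-CHO crude membranes (~15 µg protein) were incubated with 0.15 nM [125I]-[MePhe7]-NKB in 50 mM Tris pH 7.4, 4 mM MnCl2, 1 µM phosphoramidon, 0.1% ovalbumin for 90 min at 25 °C. Filtered through BSA-presoaked GF/C, then scintillation counted. Nonspecific binding defined with 0.5 µM cold [MePhe7]-NKB. Ki from IC50 by Cheng-Prusoff; duplicates, n = 3-5.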

Ki [µM]	SMILES
0.0019	CC(C)N1CCN(Cc2c(-c3ccccc3)nc3ccccc3c2C(=O)N[C@@H](C)C2CCCCC2)CC1
0.007	CC[C@H](NC(=O)c1c(CN2CCCCC2)c(-c2ccccc2)nc2ccccc12)c1ccccc1
1.21	CCC(CC)NC(=O)c1c(CN2CCN(C(C)C)CC2)c(-c2ccccc2)nc2ccccc12
0.0015	CC[C@H](NC(=O)c1c(CN2CCC(N3CCCCC3)CC2)c(-c2ccccc2)nc2ccccc12)c1ccccc1
0.0312	C[C@H](NC(=O)c1c(CN2CCC(N)CC2)c(-c2ccccc2)nc2ccccc12)C1CCCCC1
0.0034	C[C@H](NC(=O)c1c(CN2CCNCC2)c(-c2ccccc2)nc2ccccc12)C1CCCCC1
0.0014	CC(C)C(=O)N1CCN(Cc2c(-c3ccccc3)nc3ccccc3c2C(=O)N[C@@H](C)C2CCCCC2)CC1
1.25	CC(C)N1CCN(Cc2c(-c3ccccc3)nc3ccccc3c2C(=O)NC2CCCCC2)CC1
0.0046	C[C@H](NC(=O)c1c(CN2CCOCC2)c(-c2ccccc2)nc2ccccc12)C1CCCCC1
0.0012	CC(C)[C@H](NC(=O)c1c(CN2CCN(C(C)C)CC2)c(-c2ccccc2)nc2ccccc12)c1ccccc1
0.454	CC(C)C(C)NC(=O)c1c(CN2CCN(C(C)C)CC2)c(-c2ccccc2)nc2ccccc12 (centres undefined)
0.0012	CC[C@H](NC(=O)c1c(CN2CCN(C3CCCCC3)CC2)c(-c2ccccc2)nc2ccccc12)c1ccccc1
0.0022	CC[C@H](NC(=O)c1c(CN(C)C)c(-c2ccccc2)nc2ccccc12)c1ccccc1
0.0008	C[C@H](NC(=O)c1c(CN2CCC(N3CCOCC3)CC2)c(-c2ccccc2)nc2ccccc12)C1CCCCC1
> 12	CC(C)NC(=O)c1c(CN2CCN(C(C)C)CC2)c(-c2ccccc2)nc2ccccc12
0.0047	CC[C@H](NC(=O)c1c(CN2CCNCC2)c(-c2ccccc2)nc2ccccc12)c1ccccc1
0.0017	C[C@H](NC(=O)c1c(CN2CCC(N3CCCCC3)CC2)c(-c2ccccc2)nc2ccccc12)C1CCCCC1
0.193	C[C@H](NC(=O)c1c(CN2CCC(N3CCCCC3)CC2)c(-c2ccccc2)nc2ccccc12)C(C)(C)C

biological target: T1, Substance-K receptor; assay: Cellular functional antagonistic activity against NKA-induced [Ca2+] mobilization in HEK cells stably expressing the tachykinin receptor 2; details: read-out: pA2 (converted)

Kb [µM]	SMILES
0.01	C[C@H](NC(=O)c1c(CN2CCC(N3CCCCC3)CC2)c(-c2ccccc2)nc2ccccc12)C1CCCCC1

biological target: T3, Substance-K receptor (Homo sapiens) (UniProt P21452); assay: as above; details: HEK293
T3 sequence (whole entry): T1 sequence (P21452 whole entry)

Kb [µM]	SMILES
0.0099	C[C@H](NC(=O)c1c(CN2CCC(N3CCCCC3)CC2)c(-c2ccccc2)nc2ccccc12)C1CCCCC1

biological target: T4, Neuromedin-K receptor (Homo sapiens) (UniProt P29371); assay: as §1; assay type: cell-based; details: HEK293
T4 sequence (whole entry): T2 sequence (P29371 whole entry)

Kb [µM]	SMILES
0.0026	C[C@H](NC(=O)c1c(CN2CCC(N3CCCCC3)CC2)c(-c2ccccc2)nc2ccccc12)C1CCCCC1

biological target: Mu-type opioid receptor (Homo sapiens, UniProt P35372); assay: Binding affinity towards human mu-opioid receptors in CHO (Chinese hamster ovary) cell lines; assay type: cell-based; details: not given
Summary of the method: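 CHO cells stably expressing hMOR grown in serum-free suspension culture; membranes made by hypotonic lysis in 10 mM potassium phosphate pH 7.2 with 3 mM MgCl2. Binding run in triplicate at 10 µg/mL protein with 0.4-0.5 nM radioligand for 60 min at 30 °C. Nonspecific binding defined with 10 µM naloxone; filtration and scintillation counting. Duplicate concentration-response curves, n = 3-5 for potent compounds.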

Mu-type opioid receptor, sequence (P35372 whole entry): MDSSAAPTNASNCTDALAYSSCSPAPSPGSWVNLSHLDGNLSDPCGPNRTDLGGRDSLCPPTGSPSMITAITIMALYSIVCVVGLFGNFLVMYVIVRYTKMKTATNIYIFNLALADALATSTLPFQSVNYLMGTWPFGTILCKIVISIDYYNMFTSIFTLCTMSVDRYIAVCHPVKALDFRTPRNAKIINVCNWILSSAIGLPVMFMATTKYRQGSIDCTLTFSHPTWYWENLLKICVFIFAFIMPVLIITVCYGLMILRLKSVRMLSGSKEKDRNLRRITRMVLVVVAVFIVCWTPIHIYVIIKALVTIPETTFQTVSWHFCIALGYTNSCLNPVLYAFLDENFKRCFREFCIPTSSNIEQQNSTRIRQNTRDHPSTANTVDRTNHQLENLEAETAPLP

Ki [µM]	SMILES
0.195	CC(C)N1CCN(Cc2c(-c3ccccc3)nc3ccccc3c2C(=O)N[C@@H](C)C2CCCCC2)CC1
1.86	CC[C@H](NC(=O)c1c(O)c(-c2ccccc2)nc2ccccc12)c1ccccc1 [TALNETANT]
> 2.5	CC[C@H](NC(=O)c1c(CN2CCCCC2)c(-c2ccccc2)nc2ccccc12)c1ccccc1
> 2.5	CC(C)[C@H](NC(=O)c1c(CN(C)C)c(-c2ccccc2)nc2ccccc12)c1ccccc1
0.919	CC[C@H](NC(=O)c1c(CN2CCC(N3CCCCC3)CC2)c(-c2ccccc2)nc2ccccc12)c1ccccc1
1.78	C[C@H](NC(=O)c1c(CN2CCC(N)CC2)c(-c2ccccc2)nc2ccccc12)C1CCCCC1
0.172	C[C@H](NC(=O)c1c(CN2CCNCC2)c(-c2ccccc2)nc2ccccc12)C1CCCCC1
> 2.5	CC(C)C(=O)N1CCN(Cc2c(-c3ccccc3)nc3ccccc3c2C(=O)N[C@@H](C)C2CCCCC2)CC1
0.226	CC(C)N1CCN(Cc2c(-c3ccccc3)nc3ccccc3c2C(=O)NC2CCCCC2)CC1
> 2.5	C[C@H](NC(=O)c1c(CN2CCOCC2)c(-c2ccccc2)nc2ccccc12)C1CCCCC1
0.12	CC(C)[C@H](NC(=O)c1c(CN2CCN(C(C)C)CC2)c(-c2ccccc2)nc2ccccc12)c1ccccc1
0.0158	CC[C@H](NC(=O)c1c(CN2CCN(C3CCCCC3)CC2)c(-c2ccccc2)nc2ccccc12)c1ccccc1
1.68	CC[C@H](NC(=O)c1c(CN(C)C)c(-c2ccccc2)nc2ccccc12)c1ccccc1
> 2.5	C[C@H](NC(=O)c1c(CN2CCC(N3CCOCC3)CC2)c(-c2ccccc2)nc2ccccc12)C1CCCCC1
0.0986	CC[C@H](NC(=O)c1c(CN2CCN(C(C)C)CC2)c(-c2ccccc2)nc2ccccc12)c1ccccc1
0.203	CC[C@H](NC(=O)c1c(CN2CCNCC2)c(-c2ccccc2)nc2ccccc12)c1ccccc1
1.32	C[C@H](NC(=O)c1c(CN2CCC(N3CCCCC3)CC2)c(-c2ccccc2)nc2ccccc12)C1CCCCC1
≥ 2	C[C@H](NC(=O)c1c(CN2CCC(N3CCCCC3)CC2)c(-c2ccccc2)nc2ccccc12)C(C)(C)C

Source: ChEMBL document CHEMBL1134438, “Stepwise modulation of neurokinin-3 and neurokinin-2 receptor affinity and selectivity in quinoline tachykinin receptor antagonists” (J Med Chem, 2001)
